Only a sample is shown.
PGC1a acetyl up – compounds raising PGC1a acetylation signal, primary screen, PGC1a modulator project, cell-based, U2OS, AlphaScreen, signal-increasing mode. actives 0.21% (n = 350,000). activation, % at 15.6 µM. overnight;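 active = every replicate reaching activation of at least 50%, whatever the mean replicate activation; inconclusive = replicates that disagree or another doubt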;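 note: hits raise the AlphaScreen acetylation signal above neutral controls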
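System: Flag-PGC1a/GCN5 U2OS cells | Quantity: 7000 cells/well | Times: Overnight compound treatment, 37 °C | Measured by: AlphaScreen proximity luminescence, anti-acetyl-lysine antibody | Dosing: One concentration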
G6PC hep suppr – suppressors of forskolin-stimulated G6PC mRNA, dose response, PGC-1a acetylation activator project, cell-based, hepatocytes, RT-qPCR, cherry-picked samples; shares compounds with PGC1a acetyl up; primary mouse hepatocytes; G6PC suppression (normalized activity, % of positive control; higher = more suppression), % at 26 µM; 240 tested, under 10 active; AID 743463, 2014;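 active = dose curves showing G6PC suppression whose half-maximal dose is at most twice the top valid dose; inconclusive = flat curves with moderate negative activity, or unreliable fits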;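 note: G6PC expression relative to GAPDH housekeeping gene as delta delta Ct; 0% = median of neutral control wells and 100% = median of positive control wells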
Hep PCK1 suppr – suppression of PCK1 mRNA in primary hepatocytes, dose response, PGC-1a acetylation activator project, cell-based, primary mouse hepatocytes, RT-qPCR, cherry-pick | 230 tested, under 10 active | shares compounds with PGC1a acetyl up | forskolin-stimulated | AID 743465, 2014 | PCK1 expression decrease, unspecified at 26 µM;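 active = compounds lowering PCK1 expression whose fitted half-maximal concentration is at most twice the top tested dose; inconclusive = flat fit with moderate opposite-direction effect, or poor fit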;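 note: values are delta delta Ct of PCK1 relative to GAPDH; higher delta delta Ct means lower PCK1 expression so positive values indicate hits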
PGC1a hep suppr – suppression of PGC-1a mRNA in primary hepatocytes, dose response, PGC-1a acetylation activator project, cell-based, primary mouse hepatocytes, RT-qPCR, cherry-pick; max activity (PGC-1a expression decrease), %; shares compounds with PGC1a acetyl up; 240 tested, under 10 active; AID 743467, 2014; PGC-1a mRNA qPCR, forskolin; top dose 26 µM;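 active = compound lowering PGC-1a expression with fitted half-maximal concentration at most twice its top tested dose; inconclusive = flat curve with moderate opposite-direction effect, or poor fit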;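 note: 0% = neutral control wells median and 100% = positive control wells median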
An asterisk follows results filed as active; ? = inconclusive; [ ] = another dose, or the depositor's remark.

SMILES | PGC1a acetyl up | others
C[C@H]1CCCCO[C@H](CN(C)Cc2ccc3c(c2)OCO3)[C@@H](C)CN([C@@H](C)CO)C(=O)c2cc(NC(=O)Nc3ccc(C(F)(F)F)cc3)ccc2O1 | -78.7
CCO[C@H]1OC(C(=O)N2CCCCCCC2)=C[C@@H](C2CCCCC2)[C@@H]1CCCO | 83.5* | G6PC hep suppr=-1.5;Hep PCK1 suppr=62.5;PGC1a hep suppr=50.8
COc1ccc(C(=O)NCCCSC)cc1OC1CCN(C(C)C)CC1 | -44.2
Oc1ccc(-c2nc(-c3ccc(O)c(O)c3)cs2)cc1 | -46.3
COc1ccc(Cn2nnnc2C(C(C)C)N(Cc2ccco2)Cc2cccs2)cc1 (stereo not given) | 56.4*
O=S(=O)(c1ccc2[nH]ccc2c1)N1CCCCCC1 | -68.0
COc1ccc(S(=O)(=O)N2CCOCC2)cc1NC(=O)CCNC(=O)c1ccc(Cl)cc1 | 75.9* | G6PC hep suppr=2.9;Hep PCK1 suppr=48.9;PGC1a hep suppr=?
CC(=O)Nc1cc(OC(C)=O)c2nonc2c1OC(C)=O | -44.2
CCNC(=O)C1(C)CCCN1Cc1ccccc1Cl (stereo not given) | -48.6 | Hep PCK1 suppr=22.1;PGC1a hep suppr=23.6
COc1ccc(N(C(=O)c2snc(C(N)=O)c2N)C(C(=O)NC2CCCCC2)c2ccc(F)cc2)c(OC)c1 (stereo not given) | ? | G6PC hep suppr=-19.5[8 µM];Hep PCK1 suppr=119;PGC1a hep suppr=71.7
CC(=O)c1ccc(NC(=O)N2CCc3ccccc3C2)cc1 | 269.0* | G6PC hep suppr=45.0;Hep PCK1 suppr=-13;PGC1a hep suppr=44.9
Brc1ccc(N/N=C(/N=Nc2nn[nH]n2)c2ccccc2)cc1 | -97.0
Cc1cc(=O)[nH]c(NN=Cc2cc(Br)ccc2O)n1 | -49.7
C[C@@](Cc1ccc(O)c(O)c1)(NN)C(=O)O | -62.3
CO[C@H]1CN(C)C(=O)c2cc(NS(=O)(=O)c3cn(C)cn3)ccc2OC[C@@H](C)NC[C@H]1C | -55.1
NC(=O)Cn1cc(C(=O)c2cccs2)c2ccccc21 | ? | Hep PCK1 suppr=-13.9;PGC1a hep suppr=26.2
COC(=O)c1cc2ccsc2n1CC(=O)Nc1cc(Cl)ccc1OC | 59.4* | G6PC hep suppr=24.2;Hep PCK1 suppr=314;PGC1a hep suppr=118.7
O=C(NCCCN1CCOCC1)c1ccccc1N1C(=O)[C@@H]2Cc3c([nH]c4ccccc34)C(c3ccccc3)N2C1=O (stereo not given in full) | 319.8* | G6PC hep suppr=229.8;Hep PCK1 suppr=82.7;PGC1a hep suppr=63.0
CCNC(=S)N1C2CCC1CC(NC(=O)NC1CCCCC1)C2 (stereo not given) | -48.2
CCN1CCN(c2ncc(C(=O)Nc3cc(Cl)ccc3OC)c3ccccc23)CC1 | -92.8 | G6PC hep suppr=272.1[8 µM];Hep PCK1 suppr=?;PGC1a hep suppr=109.8
Fc1ccc(/C=N/N2CCCCC2)c(F)c1 | -65.9
CC1(C)CC(=O)C=C(NCc2ccco2)C1 | -40.3
CN(C)c1nc(SCCOC(=O)COc2ccc(Cl)cc2Cl)nc(N(C)C)n1 | -51.6
COc1cc(NC(=O)c2cccs2)c(OC)cc1NC(=O)CCC(=O)Nc1ccc2ncccc2c1 | 366.0* | G6PC hep suppr=188.8;Hep PCK1 suppr=?;PGC1a hep suppr=?
CSc1nc2nccc(/C=C\c3ccccc3)n2n1 | -49.5
SMILES | PGC1a acetyl up | others
CCCCN(C)Cc1c(C)[nH]c2ccccc2c1=O | -48.9
COc1ccc(Cc2nc(-c3ccc(NC(=O)c4cccnc4)cc3)no2)cc1 | 239.7* | G6PC hep suppr=-23.2;Hep PCK1 suppr=-4.36;PGC1a hep suppr=102.3
CC(C)c1ccc(/C=N/NC(=O)C2CCCC2)cc1 | -46.2
COc1ccccc1N=C1NC(=O)/C(=C/c2ccc(N(C)C)cc2)S1 | 55.0*
Cc1ccc(-n2c(SCC(N)=O)nnc2-c2ccc(S(=O)(=O)N3CCCCC3)cc2)c(C)c1 | 63.1*
CCOCCn1c(CN(Cc2ccccc2)Cc2ccccc2)nc2c1c(=O)n(C)c(=O)n2C | 56.3* | Hep PCK1 suppr=11.1;PGC1a hep suppr=26.8
CCOCCn1c(CN(Cc2ccccc2)Cc2ccccc2)nc2c1c(=O)[nH]c(=O)n2C | ? | G6PC hep suppr=-11.9;Hep PCK1 suppr=0.241;PGC1a hep suppr=37.7
CC(C)[C@H](C)NC(=O)N(C)C[C@H]1OCc2ccccc2-c2c(n(C)c3ccccc23)C(=O)N([C@H](C)CO)C[C@H]1C | 59.2* | G6PC hep suppr=3.1;Hep PCK1 suppr=5.55;PGC1a hep suppr=59.4
O=C(c1cccc(N2C(=O)C3C4C=CC(C4)C3C2=O)c1)N1CCCc2ccccc21 (stereo not given) | -42.1
CCC(CC)C(=O)c1c[nH]c(C(=O)NCc2ccccc2)c1 | ? | G6PC hep suppr=-46.5;Hep PCK1 suppr=-8.76;PGC1a hep suppr=37.0
O=C(CCCn1c(=O)[nH]c2cc(Cl)ccc2c1=O)NCCC1=CCCCC1 | 73.3* | G6PC hep suppr=60.2;Hep PCK1 suppr=?;PGC1a hep suppr=-24.4
CC(=O)[C@H]1CC[C@H]2[C@@H]3CC=C4C[C@@H](OS(=O)(=O)O)CC[C@]4(C)[C@H]3CC[C@]12C | -46.6
Cc1ccc(-c2csnn2)cc1 | -50.6
Cn1c(C(C#N)C(=O)c2sc3ccccc3c2Cl)nc2ccccc21 (stereo not given) | -49.8
Cc1ccc(Nc2nnc(C)c3ccccc23)c(C)c1 | ? | G6PC hep suppr=-19.7;Hep PCK1 suppr=-28.7;PGC1a hep suppr=88.4
C#CCN(C[C@@H]1[C@@H](OC(=O)NCC2CCCCC2)[C@@H](OC(=O)NCC2CCCCC2)Cn2c(=O)ccc(=O)n21)S(=O)(=O)c1ccc(C)cc1 | -91.4
C[C@@H]1CN([C@@H](C)CO)C(=O)c2c(c3ccccc3n2C)-c2ccccc2CO[C@@H]1CN(C)C(=O)Nc1cccc(C(F)(F)F)c1 | 79.3* | G6PC hep suppr=102.6[23.5 µM];Hep PCK1 suppr=44.6[23.5 µM];PGC1a hep suppr=57.9
CO[C@H]1CN(C)C(=O)c2ccc(NS(=O)(=O)c3ccccc3)cc2OC[C@H](C)N(C(=O)NC(C)C)C[C@@H]1C | -58.9
CC(C)(C)c1ccc(C(=O)c2c[nH]c(C(=O)NCc3cccnc3)c2)cc1 | 257.1* | G6PC hep suppr=-28.4;PGC1a hep suppr=?
COc1ccc(C(=O)/C(=C\c2ccco2)N2C=CC=CC2=C(C#N)C#N)cc1 | -71.3
Cc1c(Cl)c([N+](=O)[O-])nn1CC(=O)NCc1cccnc1 | -41.8
CCOC(=O)C1(Cc2cccc(F)c2)CCN(Cc2ccc(COC)o2)CC1 | -44.7
O=C(Nc1cccc2[nH]ncc12)c1ccc(F)cc1 | -41.7
CCCNC(=O)N(C)C[C@H]1Oc2cc(C#CC(C)C)ccc2S(=O)(=O)N([C@@H](C)CO)C[C@H]1C | -51.4
COc1ccc(S(=O)(=O)Nc2ccccc2C)cc1C(=O)N1CCOCC1 | -102.4
SMILES | PGC1a acetyl up | others
O=C1/C(=C/c2ccc(N3CCOCC3)o2)SC(=Nc2ccccc2)N1CCc1c[nH]c2ccccc12 | -61.7
COC(=O)c1cc(S(=O)(=O)N2CCN(c3ccc(C(C)=O)cc3)CC2)c[nH]1 | ? | G6PC hep suppr=-40.4;Hep PCK1 suppr=-54.4;PGC1a hep suppr=-28.3
Cc1cc(C(=O)NNC(=S)NCc2ccccc2)no1 | -44.5
Cc1ccccc1OCC(O)CNC1CCC(NCC(O)COc2ccccc2C)CC1 (stereo not given) | 88.3*
COC(=O)c1nn(-c2ccccc2)ccc1=O | -44.3
O=C(N/N=C/C(Br)=C/c1ccccc1)c1ccccc1F | 57.5*
C[C@@H]1CN([C@H](C)CO)C(=O)c2c(c3ccccc3n2C)-c2ccccc2CO[C@@H]1CN(C)C(=O)Nc1cccc(C(F)(F)F)c1 | 67.9* | G6PC hep suppr=111.8;Hep PCK1 suppr=196;PGC1a hep suppr=156.6
Cc1ccc(CN(CC(O)COc2cccc3[nH]cc(C)c23)C(C)(C)C)cc1 (stereo not given) | 89.6* | G6PC hep suppr=468.9;Hep PCK1 suppr=301;PGC1a hep suppr=165.4
COCCNC(=O)c1ccc(C)cc1C | -44.3
C[C@H](CO)N1C[C@H](C)[C@H](CN(C)S(C)(=O)=O)Oc2ncc(-c3cc4ccccc4o3)cc2C1=O | -46.9
CCOC(=O)NC(=S)Nc1cccc(NC(=S)NC(=O)OCC)c1 | -40.5
CC(C)NC(=S)N=Nc1c(O)[nH]c2ccc(C(C)C)cc12 | -47.5
C[C@@H]1CN([C@@H](C)CO)C(=O)c2c(c3ccccc3n2C)-c2ccccc2CO[C@@H]1CN(C)C(=O)Nc1ccc(F)cc1 | ? | G6PC hep suppr=-2.3[23.5 µM];Hep PCK1 suppr=42.1[23.5 µM];PGC1a hep suppr=32.3
C[C@@]12C(=O)OC(=O)[C@]1(C)C1CCC2O1 | -47.0

Bioassay records as filed in PubChem BioAssay.
